In the series the test system is MS2 coat protein. As to the kind of experiment: apparent Kd, MS2 coat protein; higher = weaker binding; RNA-MaP array; FMN 200 µM where present. In outline:
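The apparent Kd is reported as the median of filtered per-cluster binding-curve fits. To get these curves, designs transcribed by stalled E. coli RNA polymerase on Illumina sequencing-chip clusters were titrated with SNAP-549-labelled MS2 coat protein from 0.7 or 1.5 nM, doubling to 3 µM. Titrations were run without and then with constant ligand in 100 mM Tris-HCl pH 7.5, 80 mM KCl, 4 mM MgCl2, BSA, DTT, yeast tRNA and Tween-20, and green signal was normalised to red-channel RNA signal and control-cluster median Fmax.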

Where [1] appears, read: designed as: ON switch for flavin mononucleotide, no ligand.
The mark [2] stands for this setting: ligand present: flavin mononucleotide, designed as: ON switch for flavin mononucleotide.
[3] abbreviates: designed as: OFF switch for flavin mononucleotide, no ligand.
Where [4] appears, read: ligand present: flavin mononucleotide, designed as: OFF switch for flavin mononucleotide.

By apparent Kd is commonly meant the concentration giving half-maximal binding under the conditions of the assay. As to “GCGAUUUUGUAAGGAUAUACACGAGUUUUAAGUGUAGAAGGUGCUUACAUGAGGAUCACCCAUGUAUAAAUGUAUAAUAGUCGC”, the “apparent Kd” value stood at 9.14 nM under setting [1] and 8.18 nM under setting [2].

“CAGCGAUAGCUAAAGUAUCUAUCAGAGGAUAUUUAUGAAACAUGAGGAUCACCCAUGUGAAACUGGGAGAAGGCUGAUAGAUAG”: the “apparent Kd” value reads like this: under setting [1], 11.9 nM; under setting [2], 5.47 nM.

For the sequence “UGAACUAUGUAGAAGGCCCACAUUAAUAUGUAGGGAGGAUAUACAUGAGGAUCACCCAUGUAAAGAGCAAGAGGAUUUAACAGA”, the “apparent Kd” value under setting [3] stood at 10.3 nM and the “apparent Kd” value under setting [4] is 21.7 nM.

In the case of “AAAAAGCGAGGAUAUACAUGAGGAUCACCCAUGUCAAAAAAAUAGAAAAAAAUAAAAAGUAGAAGGCGCAAAAA”, the “apparent Kd” value was determined as 58.8 nM under setting [3] and 58.4 nM under setting [4].

As to “AUUAUACAUGAGGAUCACCCAUGUAAUUAAUCUAGUAAGAUCUAGGAUAUCAGCUCGUUUAGAGCUGAGAAGGAGAUCACAUGU”, the “apparent Kd” value is, setting by setting: under setting [1], 53.5 nM; under setting [2], 21 nM.

Turning to “CAAAGGUGAGGAUAUGCAUAACUAUGACGAAAGUCAUAAACACAUGAGGAUCACCCAUGUAGAAGGCACCACAA”, the “apparent Kd” value by setting is: under setting [3], 23.9 nM; under setting [4], 18.3 nM.

“UGUUCUAUGUAGAAGGCCCAUAUCUGUUUUUAGGGAGGAUAUACAUGAGGAUCACCCAUGUGUAGAGCUGGUGGACUGGUCAGC”: the “apparent Kd” value under setting [3] turned out to be 13.7 nM and the “apparent Kd” value under setting [4] amounted to 40.1 nM.

For “UAUGGUUAAGUCAGGAUAUGCUCAUAGAGGUCUGUGCAGAAGGGACAUGAGGAUCACCCAUGUAUGGUCGUGUU”, the “apparent Kd” value under setting [3] came out at 254 nM and the “apparent Kd” value under setting [4] is 237 nM.

For “ACACAUGAGGAUCACCCAUGUACUCGACACAUUCAUUGGGCACAGGAUAUACGGUGAAGUCUUUCGUAGAAGGGUGCUAGUGUG”, the “apparent Kd” value runs as follows: under setting [1], 84 nM; under setting [2], 18.4 nM.

On to “CCCGUGUGAGGAUAUCGUUCGCUUGGCGUUUGUCGGGUGGGCGAGAAGGUACAUGAGGAUCACCCAUGUGCGGG”, for which the “apparent Kd” value was 172 nM under setting [3] and 422 nM under setting [4].

Consider “GAUAGAGAGCAGGAUAUCUUAGAAAUGUAUUAUAGAGAAGGGCUCACAUGAGGAUCACCCAUGUGGUCCUAGAU”, for which the “apparent Kd” value by setting is: under setting [3], 16.4 nM; under setting [4], 108 nM.

Turning to “UUAUUAUAUGUAGGAUAUGCAUAUUAUUAUUAUGCAGAAGGACAUGAGGAUCACCCAUGUAUAUUGUUGUUGUAUAUUAUAUAU”, the “apparent Kd” value is, setting by setting: under setting [3], 25.1 nM; under setting [4], 30.4 nM.

“AACAUACAUGAGGAUCACCCAUGUUCCGGCAGGACAGGAUAUACAUCGAAAGUGUUAUAAGUAGAAGGGUCAUAAA”: the “apparent Kd” value amounted to 77.8 nM under setting [1] and 71.2 nM under setting [2].

As for “GCUCCCGGUGUCAGGAUAUAGAGUUGGAAACGCCACUAGAAGGGACAUGAGGAUCACCCAUGUCAAGUUCGCUC”, the “apparent Kd” value came out at 14.8 nM under setting [3] and 14.9 nM under setting [4].

As to “AACAGCUCGUCAGGAUAUAUUAUAUUUAUAUGGCUGAAUGUACAUGAGGAUCACCCAUGUAGUUUGUAGAAGGGACGAGCUGAA”, the “apparent Kd” value under setting [3] was determined as 11.6 nM and the “apparent Kd” value under setting [4] amounted to 18.9 nM.

As to “AAUAUGAGCUGGAAUAUAAACCUCACAUGAGGAUCACCCAUGUAGGAUAUCAGCACGAUAAGUGCUGAGAAGGACAACCAGCUC”, the “apparent Kd” value was 15.1 nM under setting [3] and 17.1 nM under setting [4].

Take “ACCAUUUACUAAUUAUCUAUACAUGAGGAUCACCCAUGUUAAGAGGAUAUCAUCGUUCGCCGCGAUGAGAAGGCUUAGCAUUCG”: the “apparent Kd” value reads like this: under setting [3], 48.8 nM; under setting [4], 154 nM.

For “UAGAAGUCAGGAUAUCCUGCUCGUCACUUGCGUGAUGAGUAGGAGAAGGGACAUGAGGAUCACCCAUGUAAAGG”, the “apparent Kd” value reads like this: under setting [3], 188 nM; under setting [4], 258 nM.

As for “AGUGUCAUCGAGAAGGCCUCAACAUGAGGAUCACCCAUGUUGCAAAAUGGGAGGAUAUCGCGCGUUCUAAAACGUUUCGUAGCA”, the “apparent Kd” value worked out at 54.1 nM under setting [1] and 18 nM under setting [2].

Regarding “GAAGGCUGGUAGAAGGAUCCUCACAUGAGGAUCACCCAUGUAACAGCGGAUAGGAUAUACCGUCUUUCACGUUGGUCUCCCUAA”, the “apparent Kd” value under setting [1] stood at 370 nM and the “apparent Kd” value under setting [2] was 25.3 nM.

For the sequence “CAAUCUCAGAUAGGAUAUAUAGGAUAACUUAAGACCUAACAUGAGGAUCACCCAUGUGAUUAUUCGUAGAAGGAUCAUUGAACU”, the “apparent Kd” value amounted to 226 nM under setting [1] and 244 nM under setting [2].

For “AUAAUUUUAUUUUUCCCAAGAAUCAGAAGGCAUUACAUGAGGAUCACCCAUGUUUUGGAUAGUAAUGAGGAUAUGAUAUGGUUA”, the “apparent Kd” value reads like this: under setting [3], 10.2 nM; under setting [4], 23.5 nM.

For “AAGUUUGUACGAGGAUAUCAAUUGUUUCUAAAUUCAACAUGAGGAUCACCCAUGUAACAAUGGAGUGAGAAGGCGUGUGGGCAA”, the “apparent Kd” value was found to be 214 nM under setting [1] and 203 nM under setting [2].

Regarding “AGUUACAUACUCAACAUGAGGAUCACCCAUGUACUCUCUUGUAAGGAUAUACAUUCGUAUUGAAAGUAGAAGGUACUAAUUAUG”, the “apparent Kd” value was 89.1 nM under setting [1] and 77.3 nM under setting [2].

Regarding “AUGACAUGCACAGGAUAUUAGGCGCAGUACAGAUAAGAAGGGUGGAUCAGCAUACAUGAGGAUCACCCAUGUUGUUGUAACAUG”, the “apparent Kd” value reads like this: under setting [1], 350 nM; under setting [2], 183 nM.

Regarding “GUGACGAAUGUAGGAUAUGCUGACCAAUGGUCAGCAGAAGGACAUGAGGAUCACCCAUGUCAUCCUUAUAAUAAAUAACGUCAC”, the “apparent Kd” value reads like this: under setting [3], 13.4 nM; under setting [4], 18.1 nM.

“GGUCAACAUGAGGAUCACCCAUGUAAGCCAAGGCAAGGAUAUGGGUAUAGGGUACUAGGGUUAGAAGGUGCCAAUA”: the “apparent Kd” value stood at 144 nM under setting [1] and 182 nM under setting [2].

Take “CGAAAAUUUCAGAAGGACCAAUUCCACAUGAGGAUCACCCAUGUCGAUGGUAGGAUAUGGAGUUGUGGACAGGGUGGAUGUUCC”: the “apparent Kd” value is, setting by setting: under setting [1], 122 nM; under setting [2], 12.6 nM.

Regarding “AUAUCUCUAUUAGUUCCAAUACGAACAUGAGGAUCACCCAUGUAGGAUAUGCUAGAAGUUGUGUUGCAGAAGGACAAGUACCUU”, the “apparent Kd” value under setting [3] was 11.8 nM and the “apparent Kd” value under setting [4] amounted to 11.1 nM.

On to “GUCGGCUCGUGAGGAUAUACAACACUGCUUCGGCAGUGUAUUAAGAUCACAUGAGGAUCACCCAUGUAGAAGGCACGAGCUGAU”, for which the “apparent Kd” value reads like this: under setting [3], 13.8 nM; under setting [4], 221 nM.

As for “GUCAGCUCGUGAGGAUAUACAACACUGCUUCGGCAGUGUAUUAAGAUCACAUGAGGAUCACCCAUGUAGAAGGCACGAUCUGAU”, the “apparent Kd” value is, setting by setting: under setting [3], 13.6 nM; under setting [4], 220 nM.

Regarding “CAGUACUGAGGAUAUACAUGAGGAUCACCCAUGUGUUCCAGCUAGGAAACUAGCAAAAGUAGAAGGCAGUUCUG”, the “apparent Kd” value is, setting by setting: under setting [3], 20.2 nM; under setting [4], 182 nM.

For the sequence “GUAGCUACUAUUAUACAUGAGGAUCACCCAUGUUACAUGGGUAAGGAUAUUGAAGUUAUUAUUAUCAAGAAGGUACUAUGCUAC”, the “apparent Kd” value by setting is: under setting [1], 570 nM; under setting [2], 102 nM.

As to “GUCGUGCGGCUUUGCUGUACGAGUACAUGAGGAUCACCCAUGUAGGAUAUGGUUCGUUUUGCGUGCUAGAAGGGCGUGCGUUGU”, the “apparent Kd” value under setting [3] was 25.7 nM and the “apparent Kd” value under setting [4] came to 21.3 nM.

As to “CUAUCGUUGCAGAAGGUUAAAUAAUUUCUCAUCUUGUUUACAUGAGGAUCACCCAUGUAUUUGUUGAAGGAUAUGCAAGUGUUG”, the “apparent Kd” value under setting [3] worked out at 12.5 nM and the “apparent Kd” value under setting [4] came to 11 nM.

For “UCACGGGAUUGAGGAUAUAUAUUUAUUAUUUUAAUAGAAGGCAAAGAGUUAGUUUUUUCACUAUACAUGAGGAUCACCCAUGUU”, the “apparent Kd” value runs as follows: under setting [3], 33.4 nM; under setting [4], 30.5 nM.

“CGUGCGUCGACAGGAUAUACAGAUUGGCUCCGGUACAUGAGGAUCACCCAUGUAGAAGGGUCACGCACGGUUAGUUCGUUAUUA”: the “apparent Kd” value was found to be 8.88 nM under setting [3] and 40.9 nM under setting [4].

In the case of “GCCAUCGCAUGAGGAUAUGCUCCCGUUUCGGGAGCAGAAGGCAUGUCACAAGACAUGAGGAUCACCCAUGUAGUUAAGAUGGCA”, the “apparent Kd” value under setting [1] was determined as 194 nM and the “apparent Kd” value under setting [2] was 8.52 nM.

In the case of “AUAAAACAUGAGGAUCACCCAUGUCAACAAAGUCGAGGAUAUGGGCAAAUAAAAUAAGAACCAGAAGGCGAAUAUU”, the “apparent Kd” value runs as follows: under setting [1], 223 nM; under setting [2], 48 nM.

“AACGAGCAGUAGAAGGCGUGUCUACGGACAUGAGGAUCACCCAUGUUGUGACUCCGAAAGGAGCGCGAGGAUAUACUGCUCAAA”: the “apparent Kd” value under setting [1] was 10.3 nM and the “apparent Kd” value under setting [2] worked out at 6.57 nM.

Take “GGGCCCGGAGGAUAUACAAUUUUGGGCCGAAAGGCCCGGGUACAUGAGGAUCACCCAUGUAGAAGGCCGGGUUU”: the “apparent Kd” value turned out to be 31.9 nM under setting [3] and 311 nM under setting [4].

Take “GUAGCAUACAGAGGAUAUUCAAACCACAAAAGUGGACAUGAGGAUCACCCAUGUGGCGAAAGCCGGGAGAAGGCUGAAUGCUAC”: the “apparent Kd” value stood at 15.9 nM under setting [1] and 14.3 nM under setting [2].

For “UCCUUAGCGGUCAGGAUAUACACCCGUUACUCCUUGUAGAAGGGACAUGAGGAUCACCCAUGUACAGUACAUCU”, the “apparent Kd” value runs as follows: under setting [3], 22.9 nM; under setting [4], 21 nM.

In the case of “AAAAAACAUGAGGAUCACCCAUGUGAGGAUAUCUGUAUCCAAAAGGAAGUGUAGGAUCAGAGAAGGCACUAGGA”, the “apparent Kd” value was found to be 68.1 nM under setting [3] and 123 nM under setting [4].

Regarding “AAUAACAGAGGAUAUACUAUUUUAUGUGUUUGUUGUUUUAAACAUGAGGAUCACCCAUGUAGAAGGCUGAUUAA”, the “apparent Kd” value is, setting by setting: under setting [3], 32.7 nM; under setting [4], 38.8 nM.

Consider “GAUUAGUGAGGAUAUGGUAAAGAUAAGAUGAUGAAAGAACUCCAGAAGGCACAUGAGGAUCACCCAUGUAGUAU”, for which the “apparent Kd” value is 17.4 nM under setting [3] and 21.6 nM under setting [4].

Take “GCAUCCCAUGUCAGGAUAUGCUGUACCUUGGUACAGCAGAAGGGACAUGAGGAUCACCCAUGUGCCUAGGAUGC”: the “apparent Kd” value by setting is: under setting [3], 51.2 nM; under setting [4], 438 nM.

Consider “AGUCGGAGCAGAGGAUAUACAUGAGGAUCACCCAUGUAAAUGGAAUAAGACUGGAAACAGUCAAUGUAGAAGGCUGCUCCGACA”, for which the “apparent Kd” value is 68.5 nM under setting [3] and 673 nM under setting [4].
